Values after ≈ are worked out from the molar mass of the structure shown. Active and inactive are the calls of the source. No cut-off for these calls is given here.
Assays:
Pseudomonas aeruginosa = test: Antibacterial activity against Pseudomonas aeruginosa ATCC27853 incubated for 24 hrs by CLSI-based broth microdilution method; assay type: functional
Escherichia coli = test: Antibacterial activity against Escherichia coli ATCC25922 incubated for 24 hrs by CLSI-based broth microdilution method; assay type: functional; conditions: ATCC 25922
Staphylococcus aureus [1] = test: Antibacterial activity against Staphylococcus aureus clinical isolate incubated for 24 hrs by CLSI-based broth microdilution method; assay type: functional
Bacillus pumilus = test: Antibacterial activity against Bacillus pumilus CMCC63202 incubated for 24 hrs by CLSI-based broth microdilution method; assay type: functional
Staphylococcus aureus [2] = test: Antibacterial activity against Staphylococcus aureus ATCC25923 incubated for 24 hrs by CLSI-based broth microdilution method; assay type: functional
Staphylococcus aureus [3] = test: Antibacterial activity against methicillin-resistant Staphylococcus aureus ATCC43300 incubated for 24 hrs by CLSI-based broth microdilution method; assay type: functional
Bacillus subtilis [4] = test: Antibacterial activity against Bacillus subtilis ATCC9372 incubated for 24 hrs by CLSI-based broth microdilution method; assay type: functional
Staphylococcus aureus [5] = test: Antibacterial activity against penicillin-resistant Staphylococcus aureus incubated for 24 hrs by CLSI-based broth microdilution method; assay type: functional
Bacillus subtilis [6] = test: Inhibition of ftsZ in Bacillus subtilis assessed as increase in enzyme polymerization kinetics at 5 ug/ml measured for 30 mins by microtiter plate-based light scattering assay; conditions: dose 5.0 µg/ml
Summary of the method: (§1)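 Purified recombinant B. subtilis FtsZ was used. Polymerization was followed as light scattering in microtiter plates, read as time-dependent absorbance at 340 nm at several compound concentrations. Vehicle, CIP and LIN served as controls.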

Staphylococcus aureus [7] = test: Potency index, ratio of linezolid MIC to test compound MIC for antibacterial activity against penicillin-resistant Staphylococcus aureus incubated for 24 hrs by CLSI-based broth microdilution method; assay type: functional
Staphylococcus aureus [8] = test: Potency index, ratio of PC190723 MIC to test compound MIC for antibacterial activity against penicillin-resistant Staphylococcus aureus incubated for 24 hrs by CLSI-based broth microdilution method; assay type: functional
Staphylococcus aureus [9] = test: Potency index, ratio of linezolid MIC to test compound MIC for antibacterial activity against methicillin-resistant Staphylococcus aureus ATCC43300 incubated for 24 hrs by CLSI-based broth microdilution method; assay type: functional
Staphylococcus aureus [10] = test: Potency index, ratio of ciprofloxacin MIC to test compound MIC for antibacterial activity against methicillin-resistant Staphylococcus aureus ATCC43300 incubated for 24 hrs by CLSI-based broth microdilution method; assay type: functional
Staphylococcus aureus [11] = test: Potency index, ratio of PC190723 MIC to test compound MIC for antibacterial activity against methicillin-resistant Staphylococcus aureus ATCC43300 incubated for 24 hrs by CLSI-based broth microdilution method; assay type: functional
Staphylococcus aureus [12] = test: Bactericidal activity against Staphylococcus aureus clinical isolate assessed as reduction in number of colony forming units at 4XMIC incubated for 9 hrs by Time-kill assay; assay type: functional
HeLa = test: Cytotoxicity against human Hela cells assessed as reduction in cell viability incubated for 48 hrs by MTT assay; assay type: cell-based
Summary of the method: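 HeLa (human cervical cancer) cells were exposed continuously for 48 h, and viability was read by MTT.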

Staphylococcus aureus [13] = test: In-vivo antibacterial activity against Staphylococcus aureus infected in KM mouse model assessed as reduction in bacterial load in blood at 10 mg/kg, iv administered thrice daily and measured after 48 hrs; assay type: functional, organism-based
Summary of the method: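 Groups of four KM mice (average 20 g) were infected i.v. with 8.5 × 10⁸ CFU of a clinical S. aureus isolate resistant to CIP and ERY, in 0.15 mL saline. Treatment was 10 mg/kg i.v. three times daily. Vehicle was 2% DMAC, 30% PEG400/PG (1:1) and 5% HPβCD in water; vehicle and LIN arms were included. At 48 h, retro-orbital blood (0.1 mL) was plated on TSA for CFU counts.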

Bacillus subtilis [14] = test: Inhibition of FtsZ in Bacillus subtilis ATCC9372 assessed as inhibition of bacterial cell elongation by measuring bacterial cell length at 0.25 ug/ml incubated for 18 hrs by phase contrast microscopic analysis (reference value: 2.28 +/- 0.29 um); conditions: dose 0.25 µg/ml
Summary of the method: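 Compound at 0.25 μg/mL, compared with untreated cells, imaged by microscopy. For B. subtilis ATCC9372, cell length was measured (n = 15). For S. aureus ATCC CI, cell diameter was measured (n = 15). Mean and SD were reported.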

Staphylococcus aureus [15] = test: Bactericidal activity against Staphylococcus aureus clinical isolate assessed as reduction in number of colony forming units at 1XMIC incubated for 24 hrs by Time-kill assay; assay type: functional
Staphylococcus aureus [16] = test: Bactericidal activity against Staphylococcus aureus clinical isolate assessed as reduction in number of colony forming units at 2XMIC incubated for 12 hrs by Time-kill assay; assay type: functional
Staphylococcus aureus [17] = test: Bactericidal activity against Staphylococcus aureus clinical isolate assessed as reduction in number of colony forming units at 0.5 times MIC incubated for 24 hrs by Time-kill assay; assay type: functional, organism-based
Staphylococcus aureus [18] = test: Bacteriostatic activity against Staphylococcus aureus clinical isolate assessed as ratio of MBC to MIC; assay type: functional
Staphylococcus aureus [19] = test: Bacteriostatic activity against penicillin-resistant Staphylococcus aureus assessed as ratio of MBC to MIC; assay type: functional
Staphylococcus aureus [20] = test: Bacteriostatic activity against methicillin-resistant Staphylococcus aureus ATCC43300 assessed as ratio of MBC to MIC; assay type: functional
Staphylococcus aureus [21] = test: Bacteriostatic activity against Staphylococcus aureus ATCC25923 assessed as ratio of MBC to MIC; assay type: functional
Staphylococcus aureus [22] = test: Bactericidal activity against Staphylococcus aureus clinical isolate assessed as reduction in number of colony forming units incubated for 24 hrs followed by re-plating and reincubation on tryptic soy agar plate for 24 hrs; assay type: functional
Staphylococcus aureus [23] = test: Bactericidal activity against penicillin-resistant Staphylococcus aureus assessed as reduction in number of colony forming units incubated for 24 hrs followed by re-plating and reincubation on tryptic soy agar plate for 24 hrs; assay type: functional
Staphylococcus aureus [24] = test: Bactericidal activity against methicillin-resistant Staphylococcus aureus ATCC43300 assessed as reduction in number of colony forming units incubated for 24 hrs followed by re-plating and reincubation on tryptic soy agar plate for 24 hrs; assay type: functional
Staphylococcus aureus [25] = test: Bactericidal activity against Staphylococcus aureus ATCC25923 assessed as reduction in number of colony forming units incubated for 24 hrs followed by re-plating and reincubation on tryptic soy agar plate for 24 hrs; assay type: functional
Bacillus subtilis [26] = test: Inhibition of ftsZ in Bacillus subtilis assessed as increase in enzyme polymerization kinetics measured for 30 mins by microtiter plate-based light scattering assay; summary of the method: as §1
Staphylococcus aureus [27] = test: Inhibition of FtsZ in Staphylococcus aureus clinical isolate assessed as inhibition of bacterial cell elongation by measuring bacterial cell diameter at 0.25 ug/ml incubated for 18 hrs by phase contrast microscopic analysis (reference value: 0.79 +/- 0.05 um); conditions: dose 0.25 µg/ml
Bacillus subtilis [28] = test: Inhibition of ftsZ in Bacillus subtilis assessed as increase in enzyme polymerization kinetics at 10 ug/ml measured for 30 mins by microtiter plate-based light scattering assay; conditions: dose 10.0 µg/ml

Structure (SMILES)	MIC (Pseudomonas aeruginosa)	MIC (Escherichia coli)	MIC (Staphylococcus aureus [1])	MIC (Bacillus pumilus)	MIC (Staphylococcus aureus [2])	MIC (Staphylococcus aureus [3])	MIC (Bacillus subtilis [4])	MIC (Staphylococcus aureus [5])	FtsZ polymerization increase (active/inactive call) (Bacillus subtilis [6])	Activity (Staphylococcus aureus [13])	MBC (Staphylococcus aureus [22])	MBC (Staphylococcus aureus [23])	MBC (Staphylococcus aureus [24])	MBC (Staphylococcus aureus [25])	other results
CC[C@H]1OC(=O)[C@H](C)[C@@H](O[C@H]2C[C@@](C)(OC)[C@@H](O)[C@H](C)O2)[C@H](C)[C@@H](O[C@@H]2O[C@H](C)C[C@H](N(C)C)[C@H]2O)[C@](C)(O)C[C@@H](C)C(=O)[C@H](C)[C@@H](O)[C@]1(C)O [ERYTHROMYCIN]	32 µg/mL (≈ 43.6 µM)	16 µg/mL (≈ 21.8 µM)	> 64 µg/mL	≤ 0.125 µg/mL	≤ 0.125 µg/mL	> 64 µg/mL	≤ 0.125 µg/mL	–	–	–	–	–	–	–	–
NC(=O)c1c(F)ccc(OCC2=NOC(c3ccc(Cl)cc3Cl)C2)c1F (stereo unspecified)	> 64 µg/mL	> 64 µg/mL	16 µg/mL (≈ 39.9 µM)	0.5 µg/mL (≈ 1.25 µM)	32 µg/mL (≈ 79.8 µM)	16 µg/mL (≈ 39.9 µM)	2 µg/mL (≈ 4.99 µM)	32 µg/mL (≈ 79.8 µM)	–	–	–	–	–	–	–
CCCCc1ccc(-c2cc(COc3ccc(F)c(C(N)=O)c3F)on2)cc1	–	–	–	–	–	–	–	–	Active	–	–	–	–	–	–
CCCCc1ccc(C2=NOC(COc3ccc(F)c(C(N)=O)c3F)C2)cc1 (stereo unspecified)	> 64 µg/mL	> 64 µg/mL	0.5 µg/mL (≈ 1.29 µM)	≤ 0.125 µg/mL	0.5 µg/mL (≈ 1.29 µM)	0.25 µg/mL (≈ 0.644 µM)	0.5 µg/mL (≈ 1.29 µM)	0.5 µg/mL (≈ 1.29 µM)	Active	Active	0.5 µg/mL (≈ 1.29 µM)	1 µg/mL (≈ 2.57 µM)	0.5 µg/mL (≈ 1.29 µM)	0.5 µg/mL (≈ 1.29 µM)	Ratio (Staphylococcus aureus [7]): 2; Ratio (Staphylococcus aureus [8]): 2; Ratio (Staphylococcus aureus [9]): 8; Ratio (Staphylococcus aureus [10]): 64; Ratio (Staphylococcus aureus [11]): 4; Activity (Staphylococcus aureus [12]): <1 10^3CFU/ml; IC50 (HeLa): > 64 µg/mL; cell length (Bacillus subtilis [14]): 29.3 µm; Activity (Staphylococcus aureus [15]): <1 10^3CFU/ml; Activity (Staphylococcus aureus [16]): <1 10^3CFU/ml; Activity (Staphylococcus aureus [17]): Active; Ratio (Staphylococcus aureus [18]): 1; Ratio (Staphylococcus aureus [19]): 2; Ratio (Staphylococcus aureus [20]): 2; Ratio (Staphylococcus aureus [21]): 1; inhibition (Bacillus subtilis [26]): Dose-dependent effect; cell diameter (Staphylococcus aureus [27]): 2.41 µm
CC(=O)NC[C@H]1CN(c2ccc(N3CCOCC3)c(F)c2)C(=O)O1 [LINEZOLID]	> 64 µg/mL	> 64 µg/mL	1 µg/mL (≈ 2.96 µM)	1 µg/mL (≈ 2.96 µM)	–	–	0.5 µg/mL (≈ 1.48 µM)	1 µg/mL (≈ 2.96 µM)	–	Active	64 µg/mL (≈ 190 µM)	> 64 µg/mL	> 64 µg/mL	> 64 µg/mL	inhibition (Bacillus subtilis [28]): inactive
CN(C)c1ccc(C2=NOC(COc3ccc(F)c(C(N)=O)c3F)C2)cc1 (stereo unspecified)	> 64 µg/mL	> 64 µg/mL	–	64 µg/mL (≈ 170 µM)	> 64 µg/mL	> 64 µg/mL	16 µg/mL (≈ 42.6 µM)	> 64 µg/mL	–	–	–	–	–	–	–

— ChEMBL document CHEMBL4665863 (Bioorg Med Chem, 2020)
